We go through three compounds from ChEMBL document CHEMBL1136179, “Prolylisoxazoles: potent inhibitors of prolyloligopeptidase with antitrypanosomal activity” (Bioorg Med Chem Lett, 2003).

≈ marks a conversion by molar mass, not a printed value. A value given as a limit tells only on which side of the number the result lay.

The test system of test [1] is Leishmania donovani. Nature of the test: Antiprotozoal activity against Leishmania donovani L82 was determined. Type of test: functional. Conditions: read-out: ED50 (the source's name). A digest of the protocol: (§1)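 Leishmania donovani strain L82 was tested against test compounds, with pentostam as the reference drug.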
For test [2], the system named is KB. Nature of the test: Toxicity in T. b. rhodesiense STIB900 infected KB cells. Format: functional. As to conditions: Homo sapiens, read-out: ED50 (the source's name). A digest of the protocol: (§2)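 Cytotoxicity was measured on KB cells, with podophyllotoxin as the reference drug.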
Test [3] deals with KB. In words: Toxicity in Trypanosoma cruzi Lac Z infected KB cells. Format: functional. Conditions: Homo sapiens, read-out: ED50 (the source's name). The gist of the method: as §2
Test [4] relates to KB. Nature of the test: Toxicity in Leishmania donovani L82 infected KB cells. Format: functional. Conditions: Homo sapiens, read-out: ED50 (the source's name). The gist of the method: as §2
Test [5] concerns Leishmania donovani. In words: Antiprotozoal activity against Leishmania donovani L82 at a dose of 30 ug/mL. Compound was toxic to host macrophages. Type of test: functional. The gist of the method: as §1
Test [6] relates to Leishmania donovani. Nature of the test: Antiprotozoal activity against Leishmania donovani L82 at a dose of 3 ug/mL. Format: functional. The gist of the method: as §1
Test [7] deals with Leishmania donovani. In words: Antiprotozoal activity against Leishmania donovani L82 at a dose of 10 ug/mL. Type of test: functional. A digest of the protocol: as §1
Test [8] has as its system Trypanosoma cruzi. In words: Antiprotozoal activity against Trypanosoma cruzi Lac Z was determined. Type of test: functional. As to conditions: read-out: ED50 (the source's name). A digest of the protocol:
(§3)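 Trypanosoma cruzi of the Lac Z strain was tested, with benznidazol as the reference drug.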

The test system of test [9] is Trypanosoma brucei rhodesiense. Nature of the test: Antiprotozoal activity against T. b. rhodesiense STIB900 at a dose of 10 ug/mL. Type of test: functional. A digest of the protocol:
(§4)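 Trypanosoma brucei rhodesiense strain STIB900 was tested, with pentamidine as the reference drug.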

The subject of test [10] is Trypanosoma brucei rhodesiense. Nature of the test: Antiprotozoal activity against T. b. rhodesiense STIB900 at a dose of 1 ug/mL. Format: functional. A digest of the protocol:
as §4

Test [11] deals with Trypanosoma brucei rhodesiense. Nature of the test: Antiprotozoal activity against T. b. rhodesiense STIB900 at a dose of 3 ug/mL. Format: functional. The gist of the method: as §4
Test [12] relates to Trypanosoma brucei rhodesiense. Nature of the test: Antiprotozoal activity against T. b. rhodesiense STIB900 was determined. Format: functional. As to conditions: read-out: ED50 (the source's name). A digest of the protocol: as §4
Test [13] has as its system Trypanosoma cruzi. Nature of the test: Antiprotozoal activity against Trypanosoma cruzi Lac Z at a dose of 1 ug/mL. Type of test: functional. The gist of the method: as §3
Test [14] has as its system Trypanosoma cruzi. In words: Antiprotozoal activity against Trypanosoma cruzi Lac Z at a dose of 30 ug/mL. Compound was toxic to host macrophages. Type of test: functional. A digest of the protocol:
as §3

For test [15], the system named is Trypanosoma cruzi. Nature of the test: Antiprotozoal activity against Trypanosoma cruzi Lac Z at a dose of 3 ug/mL. Format: functional. A digest of the protocol:
as §3

The subject of test [16] is Trypanosoma cruzi. Nature of the test: Antiprotozoal activity against Trypanosoma cruzi Lac Z at a dose of 10 ug/mL. Type of test: functional. The gist of the method: as §3
In test [17] the test system is Trypanosoma brucei rhodesiense. In words: Antiprotozoal activity against T. b. rhodesiense STIB900 at a dose of 30 ug/mL.
For a further test, the target named is T1, Prolyl endopeptidase (Homo sapiens, UniProt P48147).
T1 sequence (P48147 whole entry): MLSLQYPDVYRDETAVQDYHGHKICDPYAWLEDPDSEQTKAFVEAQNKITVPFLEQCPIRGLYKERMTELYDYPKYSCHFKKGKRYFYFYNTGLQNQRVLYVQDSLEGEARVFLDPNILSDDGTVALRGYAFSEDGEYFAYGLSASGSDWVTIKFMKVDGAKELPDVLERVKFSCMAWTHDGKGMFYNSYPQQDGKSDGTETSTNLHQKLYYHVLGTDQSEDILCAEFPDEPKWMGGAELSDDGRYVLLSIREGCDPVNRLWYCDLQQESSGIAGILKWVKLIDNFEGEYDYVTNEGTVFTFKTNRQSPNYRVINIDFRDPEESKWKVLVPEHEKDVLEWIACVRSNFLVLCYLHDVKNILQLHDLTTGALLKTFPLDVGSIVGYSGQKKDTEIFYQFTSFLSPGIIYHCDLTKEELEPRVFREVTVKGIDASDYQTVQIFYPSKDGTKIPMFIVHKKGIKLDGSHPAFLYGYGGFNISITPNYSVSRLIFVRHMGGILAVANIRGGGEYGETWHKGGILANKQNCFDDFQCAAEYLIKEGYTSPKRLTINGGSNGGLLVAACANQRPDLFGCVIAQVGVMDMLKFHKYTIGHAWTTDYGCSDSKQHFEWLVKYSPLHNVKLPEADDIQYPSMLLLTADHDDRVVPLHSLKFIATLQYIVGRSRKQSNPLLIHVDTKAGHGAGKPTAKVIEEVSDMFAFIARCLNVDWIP
Nature of the test: In vitro inhibitory activity determined against prolyl oligopeptidase (PO) in human; Moderately active.

Test [18] relates to Leishmania donovani. In words: Antiprotozoal activity against Leishmania donovani was determined. As to conditions: read-out: ED50.
For test [19], the system named is KB. Nature of the test: Toxicity in Leishmania donovani infected KB cells. Conditions: Homo sapiens, read-out: ED50 (the source's name). Type of test: functional. A digest of the protocol:
as §2

For test [20], the system named is KB. Nature of the test: Toxicity in Trypanosoma cruzi infected KB cells. Format: functional. Conditions: Homo sapiens, read-out: ED50 (the source's name). A digest of the protocol: as §2
Test [21] has as its system Leishmania donovani. In words: Antiprotozoal activity against Leishmania donovani at a dose of 10 ug/mL. Type of test: functional. The gist of the method: as §1
In test [22] the test system is Leishmania donovani. In words: Antiprotozoal activity against Leishmania donovani at a dose of 30 ug/mL. Compound was toxic to host macrophages. Type of test: functional. A digest of the protocol:
as §1

Test [23] concerns Leishmania donovani. In words: Antiprotozoal activity against Leishmania donovani at a dose of 3 ug/mL. Type of test: functional. The gist of the method: as §1
The test system of test [24] is Trypanosoma cruzi. In words: Antiprotozoal activity against Trypanosoma cruzi was determined. Type of test: functional. Conditions: read-out: ED50 (the source's name). The gist of the method:
as §3

Test [25] relates to Trypanosoma brucei rhodesiense. Nature of the test: Antiprotozoal activity against T. b. rhodesiense at a dose of 10 ug/mL. Format: functional. The gist of the method:
as §4

For test [26], the system named is Trypanosoma brucei rhodesiense. In words: Antiprotozoal activity against T. b. rhodesiense at a dose of 1 ug/mL. Format: functional. The gist of the method: as §4
Test [27] relates to Trypanosoma brucei rhodesiense. Nature of the test: Antiprotozoal activity against T. b. rhodesiense at a dose of 3 ug/mL. Format: functional. The gist of the method:
as §4

Test [28] deals with Trypanosoma brucei rhodesiense. In words: Antiprotozoal activity against T. b. rhodesiense was determined. Type of test: functional. Conditions: read-out: ED50 (the source's name). The gist of the method: as §4
Test [29] concerns Trypanosoma cruzi. In words: Antiprotozoal activity against Trypanosoma cruzi at a dose of 10 ug/mL. Type of test: functional. A digest of the protocol:
as §3

Test [30] has as its system Trypanosoma cruzi. In words: Antiprotozoal activity against Trypanosoma cruzi at a dose of 1 ug/mL. Format: functional. The gist of the method:
as §3

For test [31], the system named is Trypanosoma cruzi. In words: Antiprotozoal activity against Trypanosoma cruzi at a dose of 30 ug/mL. Compound was toxic to host macrophages. Format: functional. The gist of the method: as §3
For test [32], the system named is Trypanosoma cruzi. In words: Antiprotozoal activity against Trypanosoma cruzi at a dose of 3 ug/mL. Format: functional. The gist of the method:
as §3

For test [33], the system named is KB. In words: Toxicity in T. b. rhodesiense infected KB cells. Type of test: functional. As to conditions: Homo sapiens, read-out: ED50 (the source's name). The gist of the method:
as §2

For test [34], the system named is Trypanosoma brucei rhodesiense. Nature of the test: Antiprotozoal activity against T. b. rhodesiense at a dose of 30 ug/mL.

As usually defined, the inhibition is the share of the control response that was lost under treatment. `O=C(c1cc(COCc2ccccc2)on1)[C@@H]1CCCN1C(=O)[C@@H]1CCCN1C(=O)CCCc1ccccc1`: the EC50 in the test on Leishmania donovani [1] was 13.1 µg/mL (≈ 24.7 µM); in the test with KB [2] it was more than 300 µg/mL; with KB [3] it was more than 300 µg/mL; with KB [4], more than 300 µg/mL; in the test with Trypanosoma cruzi [8], 4.7 µg/mL (≈ 8.87 µM); in test [12], 5.5 µg/mL (≈ 10.4 µM). Moreover, the inhibition at 30 µg/mL with Leishmania donovani [5] worked out at 100%; in the test on Trypanosoma cruzi [14], 86.7%; in [17], 99.9%. Besides, the inhibition at 3 µg/mL turned out to be 0% with Leishmania donovani [6], 6.9% in test [11] and 42.6% in the test on Trypanosoma cruzi [15]. For the same compound, the inhibition at 10 µg/mL in the test with Leishmania donovani [7] is 6.9%; in test [9] it was 95.5%; in the test with Trypanosoma cruzi [16] it was 69.4%. The inhibition at 1 µg/mL came to 0.9% in [10] and 16% with Trypanosoma cruzi [13].

One may read the IC50 as the midpoint of a concentration-inhibition curve. Higher therefore signals weaker potency in that assay. `COC(=O)c1onc(C(=O)[C@@H]2CCCN2C(=O)[C@@H]2CCCN2C(=O)OCc2ccccc2)c1C(=O)OC` gave a half-inhibitory concentration (IC50) against Prolyl endopeptidase of more than 1 µM.

As to `O=C(c1cc(-c2ccccc2)on1)[C@@H]1CCCN1C(=O)[C@@H]1CCCN1C(=O)OCc1ccccc1`, the EC50 in the test with Leishmania donovani [18] came to 13.5 µg/mL (≈ 28.5 µM); with KB [19] it was 23 µg/mL (≈ 48.6 µM); with KB [20], 23 µg/mL (≈ 48.6 µM); in the test on Trypanosoma cruzi [24], 6.7 µg/mL (≈ 14.1 µM); in [28] it was 2.2 µg/mL (≈ 4.65 µM); with KB [33], 23 µg/mL (≈ 48.6 µM). For the same compound, the inhibition at 10 µg/mL in the test with Leishmania donovani [21] stood at 1.8%; in test [25], 99.8%; in the test on Trypanosoma cruzi [29], 59.9%. Besides, the results for the inhibition at 30 µg/mL (with Leishmania donovani [22]; in the test with Trypanosoma cruzi [31]; in [34]) were 100%, 86.7% and 99.9%, respectively. Moreover, the values for the inhibition at 3 µg/mL (in the test on Leishmania donovani [23]; in [27]; in the test on Trypanosoma cruzi [32]) were 0%, 83.4% and 29%, respectively. Besides, the inhibition at 1 µg/mL was determined as 7.7% in [26] and 10.8% in the test with Trypanosoma cruzi [30].
